Assays:
[1] = Selectivity for human PDE4B over PDE5
[2] = target: 3',5'-cyclic-AMP phosphodiesterase 4B (Homo sapiens, UniProt Q07343); assay: Inhibition of human PDE4B in Sf9 cells; format: cell-based
How it was run: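 Catalytic activity of human recombinant PDE4B enzyme was measured by scintillation proximity assay (SPA).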

[3] = Selectivity for human PDE4B over PDE3
[4] = Inhibition of PDE5
How it was run: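 Inhibition of human recombinant PDE5 catalytic activity, measured by scintillation proximity assay.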

[5] = Oral bioavailability in rat; format: ADME, organism-based; details: in vivo
[6] = Inhibition of PDE3
How it was run: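 Inhibition of PDE3 isolated from bovine aorta, measured as loss of catalytic activity by scintillation proximity assay (SPA).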

[7] = Half life in po dosed rat; format: ADME, organism-based; details: in vivo
PBMC = assay: Inhibition of TNF alpha production in human PBMC cells by ELISA; format: functional, cell-based
How it was run: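 PBMCs were isolated from heparinised human blood by centrifugation on histopaque (1000g, 30 min), washed, and resuspended at 5 × 10⁵ cells/ml in RPMI1640 with 10% foetal calf serum, 1% L-glutamine and 1% penicillin/streptomycin. Cells were preincubated with compound for 1 h at 37 °C, 5% CO₂, then stimulated with LPS (1 ng/ml final) for a further 20 h.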

Chain of 3',5'-cyclic-AMP phosphodiesterase 4B (Q07343 whole entry): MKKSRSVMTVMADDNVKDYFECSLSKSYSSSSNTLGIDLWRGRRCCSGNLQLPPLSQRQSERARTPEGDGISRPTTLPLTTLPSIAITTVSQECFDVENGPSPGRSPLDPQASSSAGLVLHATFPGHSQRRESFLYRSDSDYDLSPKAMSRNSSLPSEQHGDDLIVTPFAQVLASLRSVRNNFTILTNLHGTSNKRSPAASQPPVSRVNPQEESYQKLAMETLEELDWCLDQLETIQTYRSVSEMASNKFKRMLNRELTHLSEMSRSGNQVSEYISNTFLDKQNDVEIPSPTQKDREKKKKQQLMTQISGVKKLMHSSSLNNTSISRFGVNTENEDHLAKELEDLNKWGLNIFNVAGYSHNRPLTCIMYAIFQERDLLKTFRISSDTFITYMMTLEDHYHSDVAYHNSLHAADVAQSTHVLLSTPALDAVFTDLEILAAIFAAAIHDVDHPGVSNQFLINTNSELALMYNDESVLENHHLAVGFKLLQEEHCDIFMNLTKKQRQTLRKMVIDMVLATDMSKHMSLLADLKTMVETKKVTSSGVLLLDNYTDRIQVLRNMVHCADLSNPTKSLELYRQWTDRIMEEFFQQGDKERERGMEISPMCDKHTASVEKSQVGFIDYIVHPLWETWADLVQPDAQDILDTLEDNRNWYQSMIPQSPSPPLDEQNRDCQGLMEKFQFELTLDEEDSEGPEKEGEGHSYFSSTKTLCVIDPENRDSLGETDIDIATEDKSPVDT

SMILES	Selectivity ratio [1]	IC50 [2]	Selectivity ratio [3]	further results
CCn1ncc2c(NC3CCOCC3)c(C(=O)NC3CC3)cnc21	> 100	100 nM	> 100	
CCn1ncc2c(NC3CCOCC3)c(C(=O)NCc3ccccc3)cnc21	> 100		> 100	pIC50 [4]: 5.7; bioavailability [5]: 35%; pIC50 [6]: < 4.5; half-life [7]: 1.6 h; IC50 (PBMC): 20 nM
CCn1ncc2c(NC3CCOCC3)c(C(=O)NC3CCN(C(C)=O)CC3)cnc21	> 100	126 nM	> 100	
CCCn1ncc2c(NC3CCOCC3)c(C(=O)OCC)cnc21		100 nM		
CCOC(=O)c1cnc2c(cnn2CC)c1N(C)C1CCOCC1		251 nM		
CCOC(=O)c1cnc2c(cnn2CC)c1N1CCCC1		631 nM		
CCOC(=O)c1cnc2[nH]ncc2c1NC1CCOCC1		2000 nM		
CCn1ncc2c(NC3CCOCC3)c(C(=O)N3CCCC3)cnc21	> 100	158 nM	> 100	
CCn1ncc2c(NC3CCOCC3)c(C(=O)NCC3CCCCC3)cnc21	> 100	7.94 nM	> 100	pIC50 [4]: 5.5; pIC50 [6]: < 4.5; IC50 (PBMC): 63.1 nM
CCOC(=O)c1cnc2c(cnn2C)c1NC1CCOCC1		251 nM		
CCCCNc1c(C(=O)OCC)cnc2c1cnn2CC [CARTAZOLATE]		200 nM		
CCn1ncc2c(NC3CCOCC3)c(C(=O)NC3CCCC3)cnc21	> 100	50.1 nM	> 100	pIC50 [4]: < 4.7; pIC50 [6]: < 4.5; IC50 (PBMC): 158 nM
CCOC(=O)c1cnc2c(cnn2CC)c1NCc1ccc(F)cc1		316 nM		
CCn1ncc2c(NC3CCOCC3)c(C(=O)N(C)Cc3ccccc3)cnc21	> 100	50.1 nM	> 100	
CCOC(=O)c1cnc2c(cnn2CC)c1NS(=O)(=O)c1ccccc1		> 31600 nM		
CCOC(=O)c1cnc2c(cnn2CC)c1Nc1ccccc1		158 nM		
CCOC(=O)c1cnc2c(cnn2Cc2ccccc2)c1NC1CCOCC1		3980 nM		
CCC(CC)CNC(=O)c1cnc2c(cnn2CC)c1NC1CCOCC1	> 100	20 nM	> 100	pIC50 [4]: 4.8; pIC50 [6]: < 4.5; IC50 (PBMC): 79.4 nM
CCOC(=O)c1cnc2c(cnn2CC)c1NC1CCOCC1		10 nM		
CCOC(=O)c1cnc2c(cnn2CC)c1NC1CCCC1		63.1 nM		
CCOC(=O)c1cnc2c(cnn2CCO)c1NC1CCOCC1		158 nM		
CCOC(=O)CCn1ncc2c(NC3CCOCC3)c(C(=O)OCC)cnc21		5010 nM		
CCOC(=O)c1cnc2c(cnn2C(C)C)c1NC1CCOCC1		200 nM		
CCOC(=O)c1cnc2c(cnn2CC)c1Nc1ccc(OC)cc1		1000 nM		
CCOC(=O)c1cnc2c(cnn2CC)c1NC(=O)c1ccccc1		2510 nM		
CCn1ncc2c(NC3CCOCC3)c(C(=O)Nc3ccc(F)cc3)cnc21	> 100		> 100	pIC50 [4]: < 4.7; pIC50 [6]: < 4.5; IC50 (PBMC): 39.8 nM
CCOC(=O)c1cnc2c(cnn2CC)c1NCC(C)C		15.8 nM		
CCn1ncc2c(NC3CCOCC3)c(C(N)=O)cnc21	> 100	25.1 nM	> 100	pIC50 [4]: 4.8; pIC50 [6]: < 4.5; IC50 (PBMC): 79.4 nM
CCOC(=O)c1cnc2c(cnn2-c2ccccc2)c1NC1CCOCC1		3160 nM		

From ChEMBL document CHEMBL1157491, “Pyrazolopyridines as a novel structural class of potent and selective PDE4 inhibitors” (Bioorg Med Chem Lett, 2008)
